From publication PMC11792172 (Journal of natural products, 2025)
Like-named read-outs stand apart in the source and are kept apart here.

Assays:
Na+/K+-ATPase (NKA) [1] = test: Na+/K+-ATPase activity assay; format: biochemical; settings: for effect on NKA at a high concentration: high concentration (>100 μM), Figure 3
Summary of the method: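 Luminescent ADP detection read out enzyme activity by quantifying the ADP formed during the enzymatic first half-reaction. Assays were run in triplicate and were representative of three independent experiments. IC50 was obtained from dose-response curves by nonlinear regression.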

[2] = test system: OVCAR3 ovarian cancer cells; test: Cytotoxicity assay; format: cell-based; settings: Homo sapiens, OVCAR-3, 72 h, read-out: IC50, inhibition of viability, OVCAR3
[3] = test system: OVCAR5 ovarian cancer cells; test: Cytotoxicity assay; format: cell-based; settings: Homo sapiens, OVCAR-5, 72 h, read-out: IC50, inhibition of viability, OVCAR5
[4] = test system: MDA-MB-231 breast cancer cells; test: Cytotoxicity assay; format: cell-based; settings: Homo sapiens, MDA-MB-231, 72 h, read-out: IC50, inhibition of viability, MDA-MB-231
[5] = test system: MDA-MB-435 melanoma cells; test: Cytotoxicity assay; format: cell-based; settings: Homo sapiens, MDA-MB-435, 72 h, read-out: IC50, inhibition of viability, MDA-MB-435
Na+/K+-ATPase (NKA) [6] = settings: read-out: IC50, inhibition of NKA activity, cited from earlier work

In the case of CO[C@H]1C[C@H](O[C@H]2CC[C@@]3(C)[C@@H](C2)C[C@@H]2O[C@]24[C@@H]3[C@H](OC(C)=O)C(=O)[C@]2(C)[C@@H](C3=CC(=O)OC3)CC[C@]42O)O[C@@H](C)[C@@H]1OC(C)=O [1a, (−)-11,4′-di-O-acetylcryptanoside A], the “effect on NKA at a high concentration” value (Na+/K+-ATPase (NKA) [1]) is reported as “activate NKA”.

In the case of CC(=O)O[C@H]1C(=O)[C@@]2(C)[C@H]([C@H](OC(=O)c3ccccc3)[C@]3(O)C[C@H](OC(=O)[C@H](O)[C@@H](NC(=O)c4ccccc4)c4ccccc4)C(C)=C1C3(C)C)[C@]1(OC(C)=O)CO[C@@H]1C[C@@H]2O [Paclitaxel, paclitaxel], the IC50 [2] is reported as 4.9 ± 0.1 nM, the IC50 [3] is reported as 7.3 ± 0.1 nM and the IC50 [4] is reported as 3.8 ± 0.1 nM. The IC50 [5] was 1.9 ± 0.1 nM.

For CO[C@H]1C[C@H](O[C@H]2CC[C@@]3(C)[C@@H](C2)C[C@@H]2O[C@]24[C@@H]3[C@H](O)C(=O)[C@]2(C)[C@@H](C3=CC(=O)OC3)CC[C@]42O)O[C@@H](C)[C@@H]1O [compound 1, (−)-Cryptanoside A], the IC50 (Na+/K+-ATPase (NKA) [6]; data reported previously) is given as 1200 ± 100 nM.

For CO[C@H]1C[C@H](O[C@H]2CC[C@@]3(C)[C@@H](C2)C[C@@H]2O[C@]24[C@@H]3[C@H](O)C(=O)[C@]2(C)[C@H](C3=CC(=O)OC3)CC[C@]42O)O[C@@H](C)[C@@H]1O [compound 2, (−)-17-epi-cryptanoside A], the IC50 (Na+/K+-ATPase (NKA) [1]; read-out: IC50, inhibition of NKA activity) was over 20000 nM.

For C[C@]12CC[C@H]3[C@@H](C=CC4=CC(=O)[C@H](O)C[C@@]43C)[C@@H]1CC[C@@H]2C(=O)O [compound 3, (+)-2-hydroxyandrosta-4,6-diene-3-one-17-carboxylic acid], the “effect on NKA at a high concentration” value (Na+/K+-ATPase (NKA) [1]) was “activate NKA”.

In the case of C[C@H]1O[C@@H](O[C@H]2[C@@H](O)C[C@H](O[C@H]3[C@@H](O)C[C@H](O[C@H]4CC[C@@]5(C)[C@H](CC[C@@H]6[C@@H]5C[C@@H](O)[C@]5(C)[C@@H](C7=CC(=O)OC7)CC[C@]65O)C4)O[C@@H]3C)O[C@@H]2C)C[C@H](O)[C@@H]1O [digoxin], the IC50 (Na+/K+-ATPase (NKA) [6]) is listed as 230 ± 20 nM.
